# Screens from PubChem BioAssay.
# Compounds with a hit are over-represented: about 3.1% of the library has one in this group of screens.
# KCNK9 block: KCNK9 potassium channel inhibitors, primary screen, HEK293 cells, thallium flux. Potassium channel subfamily K member 9 (Homo sapiens), Q9NPC2. actives 1.2% (n = 310,000). B-score at 10 µM. AID 488922, 2010. FluxOR thallium flux fluorescence; stronger effect = lower value;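 active means ratio B-score over 3 SD below the library mean, with starting fluorescence within 5 SD of its mean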;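 further: negative B-score means less thallium flux so channel inhibition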
# KCNQ1 block: inhibitors of human KCNQ1 channel, primary screen, cell-based, thallium flux, high-throughput. Potassium voltage-gated channel subfamily KQT member 1 (Homo sapiens), P51787. CHO-K1 KCNQ1, FluxOR thallium flux fluorescence; stronger effect = higher value. B-score at 10 µM. actives 1.3% (n = 310,000);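 active means compounds whose thallium flux B-score, printed positive for inhibition, exceeds three library SD while starting fluorescence stays within three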;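 further: channel opened by potassium depolarization with thallium stimulus after 20 min compound exposure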
# KCNK3 inh: human KCNK3 channel inhibitors, primary screen, CHO cells, FluxOR thallium flux, B-score | AID 602410, 2012 | actives 0.84% (n = 340,000) | FluxOR fluorescence; stronger effect = lower value | Potassium channel subfamily K member 3 (Homo sapiens), O14649 | B-score at 10 µM;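 active means B-score under library mean minus 4 SD, starting fluorescence ratio at most library mean plus 5 SD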;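 further: more negative B-score means stronger inhibition of thallium flux through KCNK3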
# Target sequence (O14649 whole entry, looked up): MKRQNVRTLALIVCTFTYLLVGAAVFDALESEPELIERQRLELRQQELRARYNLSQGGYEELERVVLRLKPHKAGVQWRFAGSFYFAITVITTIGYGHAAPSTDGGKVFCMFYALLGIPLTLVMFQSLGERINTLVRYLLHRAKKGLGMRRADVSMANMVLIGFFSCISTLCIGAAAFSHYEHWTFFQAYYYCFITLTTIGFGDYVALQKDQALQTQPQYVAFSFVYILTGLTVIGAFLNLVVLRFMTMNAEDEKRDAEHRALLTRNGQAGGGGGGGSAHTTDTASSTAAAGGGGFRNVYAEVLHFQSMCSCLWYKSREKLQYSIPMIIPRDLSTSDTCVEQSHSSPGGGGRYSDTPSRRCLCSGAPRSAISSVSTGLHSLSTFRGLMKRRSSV
# KCNQ1 act: potentiators or activators of KCNQ1 channel, primary screen, cell-based, thallium flux, high-throughput; Potassium voltage-gated channel subfamily KQT member 1 (Homo sapiens), P51787; CHO-K1 KCNQ1, thallium flux FluxOR fluorescence; stronger effect = higher value; B-score at 10 µM; actives 0.35% (n = 310,000); AID 2648, 2010;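 active means fluorescence ratio B-score, a plate-corrected score, at least three library SD, with initial intensity B-score within 5 SD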
#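 Schedule – 37 °C overnight plating, 90-min dark dye load, 20-min compound pretreatment · System – stable KCNQ1 CHO-K1 line · Probe or stimulus – thallium- and potassium-containing depolarizing buffer · Measured by – kinetic FluxOR fluorescence, 10 s baseline plus 110 s post-stimulus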
# hERG protect: hERG rescue from dofetilide block, primary screen, cell-based, CHO-hERG, FluxOR thallium flux, dofetilide IC70. Voltage-gated inwardly rectifying potassium channel KCNH2 (Homo sapiens), Q12809. dofetilide IC70 present. activation (rescue from dofetilide block), less the hit threshold, % at 10 µM. actives 0.51% (n = 310,000);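 active means activation above the mean of controls blocked by dofetilide plus 5 SD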;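 further: thallium influx through hERG after potassium depolarization seen as dye fluorescence rise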
# KCNK9 block conf: KCNK9 potassium channel inhibitors, confirmation, HEK293 cells, thallium flux, duplicate; shares compounds with KCNK9 block; FluxOR thallium flux fluorescence; actives 43% (n = 4,900); inhibition, % at 10 µM;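 active means thallium signal inhibited by more than 5 SD of the compound-free buffer control wells, on both duplicate plates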;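 further: 0% = assay buffer control wells without compound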
# Kir2-1 spec: mouse Kir2.1 channel inhibition, confirmation, selectivity assay for KCNK9 modulator project, cell-based, HEK293, thallium flux; shares compounds with KCNK9 block; Kir2.1 cells, FluxOR thallium flux fluorescence; inhibition, % at 10 µM; actives 4% (n = 4,900);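 active means thallium signal drop more than 5 SD beyond the mean of the no-compound control wells, seen in both duplicate plates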;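 further: signal is fluorescence rise after thallium addition divided by baseline fluorescence; plate controls were assay buffer only for no effect and full block by chlorpromazine control for full effect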
# HEK293 Tl ctr: thallium flux in non-induced HEK293 cells, confirmation, counter-screen for KCNK9 inhibitor project, cell-based, second counter screen, non-induced KCNK9-HEK293 | inhibition, % at 10 µM | shares compounds with KCNK9 block | AID 492997, 2010 | FluxOR thallium flux | actives 40% (n = 4,900);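 active means thallium signal drop beyond 5 SD of the untreated control mean, on both duplicate plates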;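 further: plate controls were buffer only IC0 wells for no effect and SID17386958 at its maximal inhibitory level for full effect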
# * hit, by the source's call; i = inactive; . = not tested or not shown.
SMILES,KCNK9 block,KCNQ1 block,KCNK3 inh,KCNQ1 act,hERG protect,KCNK9 block conf,Kir2-1 spec,HEK293 Tl ctr
Cc1ccc(C(c2nnnn2Cc2cccs2)N2CCN(Cc3ccc4c(c3)OCO4)CC2)cc1 (centres undefined),-12*,i,i,i,-18,i,i,32%*
COc1ccc(OC)c(C(C[N+](=O)[O-])c2c(C)cc3ccccn23)c1 (centres undefined),-17*,i,i,i,-10,58%*,i,28%*
CN(C)c1cc(N/N=C\c2ccccc2)nc(N(C)C)n1,i,i,i,i,-17,.,.,.
CC(C)OC(=O)c1cccc(C(=O)Nc2cccc(NC(=O)c3cccc(C(=O)OC(C)C)n3)n2)n1,-13*,i,i,i,-13,64%*,i,i
CCN(CC)S(=O)(=O)c1cccc(NC(=O)CCSc2ccc(Cl)cc2)c1,i,i,i,i,-11,i,i,i
CN(C)C(=O)CSc1nnc(-c2ccc(S(=O)(=O)N3CCCC3)cc2)n1C,i,i,i,i,-7,.,.,.
COC(=O)C1=C(C(=O)OC)C(C(=O)OC)C(C(=O)OC)C(C(=O)OC)(C(=O)OC)C(C(=O)OC)=C1C(=O)OC (centres undefined),.,.,i,.,.,.,.,.
COC(=O)c1ccccc1CON1C(=O)C(C)(C)N(OCc2ccccc2C(=O)OC)C(=O)C1(C)C,i,i,i,i,-10,i,i,i
Cc1ccc(C2CC2c2n[nH]c(=S)n2-c2ccc(C)cc2)cc1 (centres undefined),i,i,i,i,-8,i,i,i
CN(C)S(=O)(=O)c1ccc(NC(=O)Cn2nc(-c3ccc4c(c3)OCCO4)ccc2=O)cc1,.,.,i,.,.,.,.,.
c1ccc(Cc2nnc(Sc3ccccc3)c3ccccc23)cc1,-8.5*,i,i,i,-14,46%*,i,37%*
C(#Cc1ccccc1)CN1CCCCC1,i,i,i,i,-6,.,.,.
CC(c1ccccc1)N(C)C(=O)CSc1nnc(C2CC2)n1C1CC1 (centres undefined),.,.,i,.,.,.,.,.
CCn1cc(Br)c(C(=O)Nc2cccc(Cl)c2)n1,-12*,i,i,i,-6,63%*,i,33%*
COc1cccc(C(=O)N[C@@H](C)C(=O)N2CCC3(CC2)NCCc2[nH]cnc23)c1,i,i,i,i,-5,.,.,.
O=C(NN=Cc1cccc([N+](=O)[O-])c1)c1cccc2ccccc12,.,.,i,.,.,.,.,.
O=C(Nc1ccccc1-c1nnc(SCc2ccccc2)o1)c1ccccc1,i,i,i,i,-17,i,i,i
COc1ccc(CCN(C)C(=O)c2cc(S(=O)(=O)N3CCCCCC3)ccc2OC)cc1OC,i,i,i,i,-9,.,.,.
COc1ccc(/C=C/C(=O)NCCCc2ccccc2)cc1,i,i,i,i,-7,.,.,.
CC(C)(C)S(=O)(=O)N1Cc2cc(CO)cc(CCO)c2[C@@H]1CCO,.,.,i,.,.,.,.,.
